Structures are written as SMILES. Active and inactive are the calls of the source. The rule behind the calls is not given here.

These results are taken from ChEMBL document CHEMBL1817640, “Synthesis, trypanocidal activity and molecular modeling studies of 2-alkylaminomethylquinoline derivatives” (Eur J Med Chem, 2011).

Data set [1] has as its system Trypanosoma cruzi. In words: Trypanocidal activity against epimastigote form of Trypanosoma cruzi assessed as [3H]thymidine uptake after 72 hrs by liquid scintillation counter. The class given is functional, organism-based. Summed up:
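RA-strain epimastigotes grown in biphasic medium at 26 °C, adjusted to 1.5 × 10⁶/mL. Cultured 72 h with compound at 100, 50, 10, 5, 1 and 0.5 (final). Benznidazole 5–20 as positive control. Growth measured by [³H]thymidine uptake. % inhibition = 100 − (cpm treated/cpm untreated × 100); IC50 estimated from this.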

For data set [2], the system named is Trypanosoma cruzi. The data set is described as follows: Trypanocidal activity against bloodstream trypomastigote form of Trypanosoma cruzi after 24 hrs. The format is functional, organism-based. Summed up:
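Trypomastigotes were taken by cardiac puncture from infected CF1 mice at peak parasitemia (day 15). Blood was diluted in complete RPMI to 1.5 × 10⁶ parasites/mL and seeded in duplicate with compound at 0.5–100 final concentration; benznidazole served as control drug. After 24 h incubation at 4 °C, surviving parasites were counted in a Neubauer chamber.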

The subject of data set [3] is Trypanosoma cruzi. The data set is described as follows: Trypanocidal activity against intracellular amastigotes form of Trypanosoma cruzi expressing beta-galactosidase infected in mouse J774 cells on day 7. The class given is functional, organism-based. To be noted: J774, 168 h. Summed up: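 Host cells infected with β-galactosidase-expressing trypomastigotes at a 10:1 parasite:cell ratio. After 24 h, washed twice with PBS, then compound added at 0.5–100 in phenol-red-free complete RPMI, duplicates. Uninfected and infected controls included. Developed with CPRG (100 final) plus 1% Nonidet P-40 for 4–6 h at 37 °C, read at A570. % inhibition relative to untreated infected cells; IC50 estimated.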

A short description of data set [4]: Cytotoxicity against african green monkey COS7 cells after 24 hrs by MTT assay. The format is cell-based. Conditions: chlorocebus aethiops, COS-7 cells. In general terms: Tetrazolium assays rely on reduction of a dye to a coloured formazan, in cell work by metabolically active cells.
A short description of data set [5]: Selectivity index, ratio of CC50 for african green monkey COS7 cells to IC50 for bloodstream trypomastigote form of Trypanosoma cruzi. The class given is functional, COS-7. Summed up: (§1)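 SI = CC50 divided by the IC50 against trypomastigotes or amastigotes, respectively.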
Data set [6] is described as follows: Selectivity index, ratio of CC50 for african green monkey COS7 cells to IC50 for intracellular amastigotes form of Trypanosoma cruzi. The format is functional, COS-7. An outline of the steps: as §1
Data set [7] relates to Trypanosoma cruzi. The data set is described as follows: Antitrypanosomal activity against bloodstream trypomastigote form of Trypanosoma cruzi RA infected in C3H/HeN mouse assessed as reduction in parasites at 1 mg/kg administered 5 days after infection for 10 consecutive days relative to untreated control. The format is functional.
For data set [8], the system named is Trypanosoma cruzi. The data set is described as follows: Antitrypanosomal activity against bloodstream trypomastigote form of Trypanosoma cruzi RA infected in C3H/HeN mouse assessed as decrease in parasitemia at 1 mg/kg administered 5 days after infection for 10 consecutive days measured on day 14 relative to untreated control. The class given is functional, organism-based. The arrangement: dose 1 mg/kg.

In the case of `CCOC(=O)c1c(CN(C)Cc2ccccc2)nc2ccc(Cl)cc2c1-c1ccccc1`, the values for the IC50 with Trypanosoma cruzi [1], in the data set on Trypanosoma cruzi [2] and with Trypanosoma cruzi [3] were 9.7 µM, 128 µM and 61 µM, respectively. Also, in data set [4], half-maximal cytotoxicity (CC50 at 24 h) was put at 315 µM. For the same molecule, the “Ratio CC50/IC50” value in data set [5] worked out at 2.5; in data set [6] it was 5.2.

For `CC(O)CNCc1nc2ccc(Cl)cc2c(-c2ccccc2)c1C(=O)O` (stereo not drawn), in the data set with Trypanosoma cruzi [1], the IC50 (as a rule, the concentration needed to halve the response being measured) was 50.4 µM.

In the case of `CCOC(=O)c1c(CN2CCN(C)CC2)nc2ccc(Cl)cc2c1-c1ccccc1`, the IC50 amounted to 11.8 µM in the data set on Trypanosoma cruzi [1], 6.4 µM in the data set with Trypanosoma cruzi [2] and 10.4 µM in the data set with Trypanosoma cruzi [3]. The CC50 (usually the concentration that lowers cell viability or growth by half) at 24 h in data set [4] came out at 35.9 µM. Further, the “Ratio CC50/IC50” value in data set [5] turned out to be 5.6; in data set [6] it was 3.5.

As to `CC(=O)NCCCCCCNCc1nc2ccc(Cl)cc2c(-c2ccccc2)c1C(=O)O`, the IC50 with Trypanosoma cruzi [1] worked out at 3.4 µM; with Trypanosoma cruzi [2], 3.1 µM; in the data set with Trypanosoma cruzi [3], 12.8 µM. This molecule returned a CC50 at 24 h in data set [4] of 771 µM. For the same molecule, the “Ratio CC50/IC50” value in data set [5] is given as 248.7; in data set [6], 60.2. Moreover, the “fold change (FC)” value with Trypanosoma cruzi [7] was 3. In addition, the result with Trypanosoma cruzi [8] was Active.

As to `O=C(Cn1ccnc1[N+](=O)[O-])NCc1ccccc1` [BENZNIDAZOLE], the IC50 with Trypanosoma cruzi [1] was found to be 5.8 µM; in the data set on Trypanosoma cruzi [2], 34.1 µM; in the data set on Trypanosoma cruzi [3], 3.6 µM. For the same molecule, in data set [4], the midpoint of cytotoxicity, the CC50 at 24 h, lay at 706 µM. Moreover, the “Ratio CC50/IC50” value in data set [5] came to 20.7; in data set [6], 196.1.

In the case of `CCOC(=O)c1c(CN2CCCCC2)nc2ccc(Cl)cc2c1-c1ccccc1`, the figures for the IC50 with Trypanosoma cruzi [1], in the data set with Trypanosoma cruzi [2] and with Trypanosoma cruzi [3] were 8.2 µM, 51.3 µM and 37.9 µM, respectively. Besides, the CC50 at 24 h in data set [4] came to 311 µM. The “Ratio CC50/IC50” value in data set [5] is given as 6.05; in data set [6], 8.2.

Take `CCOC(=O)c1c(CN2CCCC2)nc2ccc(Cl)cc2c1-c1ccccc1`: the values for the IC50 in the data set on Trypanosoma cruzi [1], with Trypanosoma cruzi [2] and with Trypanosoma cruzi [3] were 10 µM, 62.4 µM and 40.3 µM, respectively. Moreover, half-maximal cytotoxicity in data set [4] (CC50 at 24 h) was put at 490 µM. Besides, the “Ratio CC50/IC50” value in data set [5] came out at 7.8; in data set [6], 12.1.

Take `CC(C)NCc1nc2ccc(Cl)cc2c(-c2ccccc2)c1C(=O)O`: in the data set on Trypanosoma cruzi [1], the IC50 was 89.6 µM.

As to `CCOC(=O)c1c(CCl)nc2ccc(Cl)cc2c1-c1ccccc1`, the IC50 in the data set with Trypanosoma cruzi [1] worked out at 31.4 µM.

Take `CCOC(=O)c1c(CN(CC)CC)nc2ccc(Cl)cc2c1-c1ccccc1`: the IC50 in the data set with Trypanosoma cruzi [1] worked out at 11.6 µM; in the data set with Trypanosoma cruzi [2] it was 42.6 µM; in the data set with Trypanosoma cruzi [3] it was 33 µM. Moreover, it took 480 µM to reach half-maximal cytotoxicity in data set [4] (CC50 at 24 h). In addition, the “Ratio CC50/IC50” value in data set [5] is 11.3; in data set [6], 14.5.

Consider `CCOC(=O)c1c(CN2CCOCC2)nc2ccc(Cl)cc2c1-c1ccccc1`, for which the IC50 in the data set on Trypanosoma cruzi [1] is 85.3 µM.
